Assay results published in ChEMBL document CHEMBL1121601, “Synthesis and anxiolytic activity of a series of pyrazino[1,2-a][1,4]benzodiazepine derivatives” (J Med Chem, 1980).
The source made the active and inactive calls. No cut-off for these calls is given here.

Columns and labels:
[1] = molecular target: GABA-A receptor; anion channel; assay: Displacement of [3H]diazepam from GABA-A receptor in rat synaptosomal membranes; format: cell membranes, Membrane
How it was run: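 Test agents over a wide concentration range, triplicate tubes per concentration. […] IC50 for inhibition of specific binding read graphically.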

[2] = Compound was evaluated for in vitro inhibition of histamine activated adenylate cyclase in guinea pig cerebral cortex; format: functional, tissue-based, Cavia porcellus
How it was run: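 Cell-free vesicle preparation from guinea pig cerebral cortex, preincubated with [³H]adenine to label the endogenous ATP pool as [³H]ATP. Test agents were then assessed for blocking histamine activation of adenylate cyclase.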

[3] = system: Rattus norvegicus; assay: Ability to reduce the incidence of metrazole-induced seizures in rats (administered perorally or at standard dose of 30 mg/kg ); Inactive; format: functional, organism-based; set-up: dose 30 mg/kg
[4] = molecular target: Tyrosine 3-monooxygenase (Rattus norvegicus) (UniProt P04177); assay: Compound was tested to block the inhibition of tyrosine hydroxylase by apomorphine at 10 uM
Chain of Tyrosine 3-monooxygenase (Rattus norvegicus) (P04177 whole entry): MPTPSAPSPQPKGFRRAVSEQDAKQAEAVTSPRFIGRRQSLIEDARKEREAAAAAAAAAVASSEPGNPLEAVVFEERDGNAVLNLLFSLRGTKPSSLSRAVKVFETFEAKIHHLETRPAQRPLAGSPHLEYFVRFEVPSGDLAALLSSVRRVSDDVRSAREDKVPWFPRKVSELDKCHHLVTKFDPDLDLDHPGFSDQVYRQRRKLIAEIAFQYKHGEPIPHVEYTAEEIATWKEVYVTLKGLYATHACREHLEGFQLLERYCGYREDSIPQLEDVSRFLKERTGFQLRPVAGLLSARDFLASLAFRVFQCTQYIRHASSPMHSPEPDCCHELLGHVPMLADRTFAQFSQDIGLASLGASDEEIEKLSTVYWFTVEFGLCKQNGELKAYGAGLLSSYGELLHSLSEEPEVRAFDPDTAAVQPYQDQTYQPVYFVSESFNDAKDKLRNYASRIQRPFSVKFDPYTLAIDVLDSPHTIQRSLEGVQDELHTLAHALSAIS
How it was run: (§1)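 Tyrosine hydroxylase in synaptosomes, run essentially per Bronaugh and co-workers. Percent prevention of apomorphine inhibition = (% control activity with compound + Apo − % control with Apo)/(% control with compound alone − % control with Apo) × 100.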

[5] = species on record: Rattus norvegicus; assay: Ability to inhibit the uptake of serotonin (5-HT) by crude synaptosomes from rat whole brain; format: functional
How it was run: (§2)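 Crude synaptosomes from rat whole brain, per Thornberg and Moore with minor changes. Incubated 5 or 15 min with L-[3H]norepinephrine (20 or 21.2 nM unless otherwise specified) or [3H]serotonin (9.2-14 nM unless otherwise specified). Test agents dissolved in ethanol; final ethanol 1% (v/v).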

[6] = species on record: Rattus norvegicus; assay: Ability to inhibit the uptake of norepinephrine (NE) by crude synaptosomes from rat whole brain; format: functional; how it was run: as §2
[7] = molecular target: Tyrosine 3-monooxygenase (Rattus norvegicus) (UniProt P04177); assay: Compound was tested to block the inhibition of tyrosine hydroxylase by apomorphine at 1 uM; how it was run: as §1

Row | SMILES | IC50 [1] [µM] | IC50 [2] [µM] | ED50 [3] | inhibition [4] [%] | IC50 [5] [µM] | IC50 [6] [µM] | inhibition [7] [%]
1 | CN1CCN2c3ccc(Cl)cc3C(c3ccccc3)=NCC2C1 (stereo not drawn) | 9 | 9 | inactive | – | – | – | –
2 | CN1CCN2c3ccc(Cl)cc3C(c3ccc(Cl)cc3)=NCC2C1 (stereo not drawn) | > 100 | > 50 | inactive | 10 | – | – | –
3 | CC(=O)N1Cc2c(ccc(Cl)c2-c2ccccc2)N2CCN(C)CC2C1 (stereo not drawn) | > 100 | – | inactive | – | – | – | –
4 | CN1CCN2c3ccc(Cl)cc3C(c3ccccc3Cl)=NCC2C1 (stereo not drawn) | 0.8 | 30 | – | – | 45 | 30 | –
5 | CN1C(=O)CN=C(c2ccccc2)c2cc(Cl)ccc21 | – | – | – | – | – | – | 23
6 | CN1CCN2c3ccc(Cl)cc3C(Cc3ccccc3)=NCC2C1 (stereo not drawn) | > 100 | > 50 | inactive | – | – | – | –
7 | O=C(CCCN1CCC(O)(c2ccc(Cl)cc2)CC1)c1ccc(F)cc1 | – | – | – | – | – | – | 28
8 | CN(C)CCCN1c2ccccc2CCc2ccc(Cl)cc21 [CLOMIPRAMINE] | – | 4.4 | – | – | 0.75 | 9.5 | –
9 | CC1=NCC2CN(C)CCN2c2ccc(Cl)cc21 (stereo not drawn) | > 100 | 5 | inactive | – | – | – | –
10 | CN1CCN2c3ccccc3Cc3ccccc3C2C1 (stereo not drawn) [MIANSERIN] | – | 0.19 | – | – | 35 | 36 | –
11 | CN1CCN2c3ccc(Cl)c(-c4ccccc4)c3CNCC2C1 (stereo not drawn) | > 100 | > 50 | inactive | – | – | – | –
12 | CNCCCN1c2ccccc2CCc2ccccc21 [DESIPRAMINE] | – | 10.5 | – | – | 6.5 | 0.08 | –
